Values after ≈ are worked out from the molar mass of the structure shown.
Experiments:
Format in all cases: functional
[1] = test system: Staphylococcus epidermidis; assay: Antibacterial activity against Staphylococcus epidermidis isolated from patient with diabetic foot infection after 18 to 24 hrs by broth microdilution method
Procedure, shortened: (§1)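 Isolates were subcultured on Trypticase soy blood agar and tested by broth microdilution in cation-adjusted Mueller-Hinton broth. In-house trays of twofold drug dilutions were stored at −70°C. Overnight colonies gave a final inoculum of about 5 × 10^5 CFU/ml. Plates were read after 18 to 24 h at 37°C.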

[2] = test system: Staphylococcus haemolyticus; assay: Antibacterial activity against Staphylococcus haemolyticus isolated from patient with diabetic foot infection after 18 to 24 hrs by broth microdilution method
[3] = test system: Staphylococcus lugdunensis; assay: Antibacterial activity against Staphylococcus lugdunensis isolated from patient with diabetic foot infection after 18 to 24 hrs by broth microdilution method
Procedure, shortened: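 Subcultured on Trypticase soy blood agar, then broth microdilution in cation-adjusted Mueller-Hinton broth. Trays were made in-house with serial twofold drug dilutions and stored at −70°C. Inoculum was colonies from overnight growth, final approximately 5 × 10^5 CFU/ml. MIC was read after 18 to 24 h at 37°C. QC strains: S. aureus ATCC 29213 and E. coli ATCC 25922.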

Streptococcus pyogenes = assay: Antibacterial activity against Streptococcus pyogenes isolated from patient with diabetic foot infection after 18 to 24 hrs by broth microdilution method
Procedure, shortened: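 Streptococcal isolates were subcultured on Trypticase soy blood agar. Broth microdilution used cation-adjusted Mueller-Hinton broth with lysed horse blood, in in-house trays of serial twofold drug dilutions stored at −70°C. Overnight colonies were suspended to a final inoculum of approximately 5 × 10^5 CFU/ml. MIC was read after 18 to 24 h incubation at 37°C.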

[4] = test system: Corynebacterium amycolatum; assay: Antibacterial activity against Corynebacterium amycolatum isolated from patient with diabetic foot infection after 48 hrs by broth microdilution method
Procedure, shortened: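 Isolates were subcultured on Trypticase soy blood agar. Broth microdilution used cation-adjusted Mueller-Hinton broth with lysed horse blood, in-house trays of twofold drug dilutions stored at −70°C. Colonies from overnight growth gave a final inoculum of about 5 × 10^5 CFU/ml. Trays were read after 18 to 24 h at 37°C, up to 48 h for some strains.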

Staphylococcus aureus [5] = assay: Antibacterial activity against methicillin-sensitive Staphylococcus aureus isolated from patient with diabetic foot infection assessed as percent resistant isolates after 18 to 24 hrs by broth microdilution method
Procedure, shortened: (§2)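 Isolates grown on Trypticase soy blood agar, then tested by broth microdilution in unsupplemented cation-adjusted Mueller-Hinton broth. In-house trays held serial twofold drug dilutions and were stored at −70°C. Overnight colonies were suspended to a final inoculum near 5 × 10^5 CFU/ml, and trays read after 18–24 h at 37°C. QC strains: S. aureus ATCC 29213, E. coli ATCC 25922.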

Staphylococcus aureus [6] = assay: Antibacterial activity against methicillin-resistant Staphylococcus aureus isolated from patient with diabetic foot infection after 18 to 24 hrs by broth microdilution method; procedure, shortened: as §2
[7] = test system: Staphylococcus haemolyticus; assay: Antibacterial activity against Staphylococcus haemolyticus isolated from patient with diabetic foot infection assessed as percent resistant isolates after 18 to 24 hrs by broth microdilution method
Streptococcus agalactiae = assay: Antibacterial activity against Streptococcus agalactiae isolated from patient with diabetic foot infection assessed as percent resistant isolates after 18 to 24 hrs by broth microdilution method
Procedure, shortened: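 Streptococci subcultured on Trypticase soy blood agar and tested by broth microdilution in cation-adjusted Mueller-Hinton broth with lysed horse blood. In-house twofold dilution trays stored at −70°C. About 5 × 10^5 CFU/ml final inoculum from overnight colonies. Read after 18 to 24 h at 37°C.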

Corynebacterium xerosis = assay: Antibacterial activity against Corynebacterium xerosis isolated from patient with diabetic foot infection assessed as percent resistant isolates after 48 hrs by broth microdilution method
Procedure, shortened: (§3)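 Isolates subcultured on Trypticase soy blood agar. Broth microdilution in cation-adjusted Mueller-Hinton broth with lysed horse blood, using in-house twofold dilution trays stored at −70°C. Inoculum from overnight colonies at about 5 × 10^5 CFU/ml final. Read after 18 to 24 h at 37°C, up to 48 h for some Corynebacterium strains.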

[8] = test system: Corynebacterium minutissimum; assay: Antibacterial activity against Corynebacterium minutissimum isolated from patient with diabetic foot infection assessed as percent resistant isolates after 48 hrs by broth microdilution method; procedure, shortened: as §3
Enterococcus faecalis = assay: Antibacterial activity against Enterococcus faecalis after 44 to 48 hrs by agar dilution method
Staphylococcus aureus [9] = assay: Antibacterial activity against Staphylococcus aureus ATCC 29213 after 44 to 48 hrs by agar dilution method
Clostridioides difficile = assay: Antibacterial activity against Clostridium difficile ATCC 700057 after 44 to 48 hrs by agar dilution method
Procedure, shortened: (§4)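 CLSI M11-A7 agar dilution: serial twofold drug dilutions made on the test day and added to molten agar. Spots of 10^5 CFU were applied by replicator, with drug-free control plates inoculated before and after each set. Incubation was 44 to 48 h at 37°C in an anaerobic chamber. MIC was the lowest concentration giving no growth or a marked change in growth versus controls.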

Enterobacter cloacae = assay: Antibacterial activity against Enterobacter cloacae isolated from patient with diabetic foot infection after 18 to 24 hrs by broth microdilution method; procedure, shortened: as §1
Bacteroides fragilis = assay: Antibacterial activity against Bacteroides fragilis ATCC 25285 after 44 to 48 hrs by agar dilution method; procedure, shortened: as §4
Corynebacterium = assay: Antibacterial activity against multi drug-resistant Corynebacterium assessed as percent of susceptible isolates at =< 4 ug/ml by NCCLS M7-A6 method
Providencia rettgeri [10] = assay: Antibacterial activity against Proteus rettgeri isolated from patient with diabetic foot infection assessed as percent resistant isolates after 18 to 24 hrs by broth microdilution method
Procedure, shortened: (§5)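 Aerobes subcultured on Trypticase soy blood agar, then broth microdilution in cation-adjusted Mueller-Hinton broth. Trays prepared in-house with twofold dilutions and stored at −70°C. Overnight colonies suspended to about 5 × 10^5 CFU/ml final. Read after 18 to 24 h at 37°C. QC strains included S. aureus ATCC 29213 and E. coli ATCC 25922.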

Escherichia coli = assay: Antibacterial activity against Escherichia coli ATCC 25922 after 44 to 48 hrs by agar dilution method
Proteus mirabilis = assay: Antibacterial activity against Proteus mirabilis isolated from patient with diabetic foot infection after 18 to 24 hrs by broth microdilution method; procedure, shortened: as §1
Klebsiella aerogenes = assay: Antibacterial activity against Enterobacter aerogenes isolated from patient with diabetic foot infection assessed as percent resistant isolates after 18 to 24 hrs by broth microdilution method; procedure, shortened: as §5
Providencia rettgeri [11] = assay: Antibacterial activity against Proteus rettgeri isolated from patient with diabetic foot infection after 18 to 24 hrs by broth microdilution method; procedure, shortened: as §1
Klebsiella oxytoca = assay: Antibacterial activity against Klebsiella oxytoca isolated from patient with diabetic foot infection after 18 to 24 hrs by broth microdilution method; procedure, shortened: as §1

| SMILES | MIC50 [1] [µg/mL] | MIC90 [1] [µg/mL] | MIC50 [2] [µg/mL] | MIC90 [2] [µg/mL] | MIC50 [3] [µg/mL] | MIC90 [3] [µg/mL] | MIC50 (Streptococcus pyogenes) [µg/mL] | MIC90 (Streptococcus pyogenes) [µg/mL] | MIC50 [4] [µg/mL] | MIC90 [4] [µg/mL] | Activity (Staphylococcus aureus [5]) [%] | MIC50 (Staphylococcus aureus [6]) [µg/mL] | MIC90 (Staphylococcus aureus [6]) [µg/mL] | Activity [7] [%] | Activity (Streptococcus agalactiae) [%] | MIC50 (Enterobacter cloacae) [µg/mL] | MIC90 (Enterobacter cloacae) [µg/mL] | Activity (Providencia rettgeri [10]) [%] | MIC50 (Proteus mirabilis) [µg/mL] | MIC90 (Proteus mirabilis) [µg/mL] | also measured |
| --- | --- | --- | --- | --- | --- | --- | --- | --- | --- | --- | --- | --- | --- | --- | --- | --- | --- | --- | --- | --- | --- |
| CCC[C@@H]1C[C@@H](C(=O)N[C@@H]([C@H]2O[C@H](SC)[C@H](O)[C@@H](O)[C@H]2O)[C@H](C)Cl)N(C)C1 [CLINDAMYCIN] | 0.25 (≈ 0.588 µM) | > 64 | 0.125 (≈ 0.294 µM) | 8 (≈ 18.8 µM) | 0.125 (≈ 0.294 µM) | > 64 | 0.125 (≈ 0.294 µM) | > 64 | > 64 | > 64 | 0 | 0.125 (≈ 0.294 µM) | > 64 | 13 | 33 | – | – | – | – | – | Activity (Corynebacterium xerosis): 78%; Activity [8]: 100% |
| C[C@@H](O)[C@H]1C(=O)N2C(C(=O)O)=C(S[C@@H]3CN[C@H](CNS(N)(=O)=O)C3)[C@H](C)[C@H]12 [DORIPENEM] | 0.25 (≈ 0.595 µM) | 2 (≈ 4.76 µM) | 0.5 (≈ 1.19 µM) | 16 (≈ 38 µM) | 0.125 (≈ 0.297 µM) | 0.125 (≈ 0.297 µM) | ≤ 0.015 | ≤ 0.015 | 1 (≈ 2.38 µM) | 8 (≈ 19 µM) | 0 | 0.5 (≈ 1.19 µM) | 8 (≈ 19 µM) | 73 | 0 | 0.06 (≈ 0.143 µM) | 0.25 (≈ 0.595 µM) | 0 | 0.125 (≈ 0.297 µM) | 0.25 (≈ 0.595 µM) | MIC (Enterococcus faecalis): 2 µg/mL (≈ 4.76 µM); MIC (Staphylococcus aureus [9]): 0.03 µg/mL (≈ 0.0713 µM); MIC (Clostridioides difficile): 2 µg/mL (≈ 4.76 µM); MIC (Bacteroides fragilis): 0.125 µg/mL (≈ 0.297 µM); Activity (Corynebacterium): 40%; MIC (Escherichia coli): ≤ 0.015 µg/mL; Activity (Klebsiella aerogenes): 0%; MIC50 (Providencia rettgeri [11]): 0.125 µg/mL (≈ 0.297 µM); MIC90 (Providencia rettgeri [11]): 0.25 µg/mL (≈ 0.595 µM); MIC50 (Klebsiella oxytoca): 0.06 µg/mL (≈ 0.143 µM); MIC90 (Klebsiella oxytoca): 0.125 µg/mL (≈ 0.297 µM) |
| C[C@@H](O)[C@H]1C(=O)N2C(C(=O)O)=C(S[C@@H]3CN[C@H](C(=O)Nc4cccc(C(=O)O)c4)C3)[C@H](C)[C@H]12 [ERTAPENEM] | 2 (≈ 4.21 µM) | 8 (≈ 16.8 µM) | 4 (≈ 8.41 µM) | > 32 | 0.5 (≈ 1.05 µM) | 1 (≈ 2.1 µM) | ≤ 0.015 | ≤ 0.015 | 1 (≈ 2.1 µM) | 32 (≈ 67.3 µM) | 0 | 2 (≈ 4.21 µM) | > 32 | 73 | 0 | 0.06 (≈ 0.126 µM) | 0.5 (≈ 1.05 µM) | 0 | ≤ 0.015 | 0.25 (≈ 0.526 µM) | Activity (Klebsiella aerogenes): 0%; MIC50 (Providencia rettgeri [11]): ≤ 0.015 µg/mL; MIC90 (Providencia rettgeri [11]): 0.25 µg/mL (≈ 0.526 µM); MIC50 (Klebsiella oxytoca): ≤ 0.015 µg/mL; MIC90 (Klebsiella oxytoca): ≤ 0.015 µg/mL |
| C[C@@H](O)[C@H]1C(=O)N2C(C(=O)O)=C(SCCNC=N)C[C@H]12 [IMIPENEM ANHYDROUS] | 0.125 (≈ 0.418 µM) | 0.5 (≈ 1.67 µM) | 0.06 (≈ 0.2 µM) | 16 (≈ 53.4 µM) | 0.03 (≈ 0.1 µM) | 0.06 (≈ 0.2 µM) | ≤ 0.015 | ≤ 0.015 | 0.25 (≈ 0.835 µM) | 32 (≈ 107 µM) | 0 | 0.25 (≈ 0.835 µM) | 4 (≈ 13.4 µM) | 73 | 0 | 1 (≈ 3.34 µM) | 2 (≈ 6.68 µM) | 0 | 0.5 (≈ 1.67 µM) | 4 (≈ 13.4 µM) | Activity (Klebsiella aerogenes): 0%; MIC50 (Providencia rettgeri [11]): 0.5 µg/mL (≈ 1.67 µM); MIC90 (Providencia rettgeri [11]): 4 µg/mL (≈ 13.4 µM); MIC50 (Klebsiella oxytoca): 0.25 µg/mL (≈ 0.835 µM); MIC90 (Klebsiella oxytoca): 1 µg/mL (≈ 3.34 µM); Activity (Corynebacterium xerosis): 0%; Activity [8]: 30% |
| C[C@@H](O)[C@H]1C(=O)N2C(C(=O)O)=C(S[C@@H]3CN[C@H](C(=O)N(C)C)C3)[C@H](C)[C@H]12 [MEROPENEM] | 1 (≈ 2.61 µM) | 4 (≈ 10.4 µM) | 1 (≈ 2.61 µM) | 32 (≈ 83.4 µM) | 0.25 (≈ 0.652 µM) | 0.5 (≈ 1.3 µM) | ≤ 0.015 | ≤ 0.015 | – | – | 0 | 2 (≈ 5.22 µM) | 16 (≈ 41.7 µM) | 73 | 0 | 0.06 (≈ 0.156 µM) | 0.5 (≈ 1.3 µM) | 0 | 0.06 (≈ 0.156 µM) | 0.125 (≈ 0.326 µM) | Activity (Klebsiella aerogenes): 0%; MIC50 (Providencia rettgeri [11]): 0.06 µg/mL (≈ 0.156 µM); MIC90 (Providencia rettgeri [11]): 0.125 µg/mL (≈ 0.326 µM); MIC50 (Klebsiella oxytoca): 0.03 µg/mL (≈ 0.0782 µM); MIC90 (Klebsiella oxytoca): 0.06 µg/mL (≈ 0.156 µM); Activity (Corynebacterium xerosis): 0%; Activity [8]: 20% |

— ChEMBL document CHEMBL1153560, “In vitro activities of doripenem and six comparator drugs against 423 aerobic and anaerobic bacterial isolates from infected diabetic foot wounds” (2008)
